The test system of assay [1] is bone marrow neutrophils. The assay is described as follows: Western blot of IL-1β release from neutrophils. Type of assay: cell-based, mouse. The note with it: for Inhibition of hBD3-mediated IL-1β release: WT neutrophils, inhibitor 10μM added together with LTA, n=3. In general terms: A western blot detects proteins with antibodies after separation by electrophoresis.

Assay [2] concerns the target T1, Mrgpra2b-GFP (Mus musculus, UniProt Q91WW4).
T1 sequence (Q91WW4 1-305): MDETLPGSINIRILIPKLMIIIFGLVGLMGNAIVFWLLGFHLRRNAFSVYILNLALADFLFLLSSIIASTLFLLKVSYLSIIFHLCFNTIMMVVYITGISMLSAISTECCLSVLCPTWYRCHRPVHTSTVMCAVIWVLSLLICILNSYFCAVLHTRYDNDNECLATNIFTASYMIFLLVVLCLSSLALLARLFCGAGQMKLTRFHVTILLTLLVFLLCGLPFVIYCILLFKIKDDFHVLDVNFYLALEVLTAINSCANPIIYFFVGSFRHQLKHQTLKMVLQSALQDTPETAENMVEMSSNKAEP
The assay is described as follows: co-IP of biotin-hBD3 with Mrgpra2b-GFP. Type of assay: binding. The following applies: 10μM biotin-hBD3, 4°C overnight, anti-GFP beads, anti-biotin western blot.

The next assay deals with T2, Mrgpra2b (Mus musculus, UniProt Q91WW4).
T2 sequence (Q91WW4 1-305): T1 sequence (Q91WW4 1-305)
The assay is described as follows: FLIPR intracellular Ca2+ mobilization, HEK cells expressing Mrgpra2b. It is filed as cell-based. The note with it: for Mrgpra2 receptor activation: FLIPR Ca2+ mobilization, Figure S1E (negative peptides), Figure 1E. Background: Calcium assays in cells follow changes in intracellular calcium, usually with a dye or a luminescent sensor.

Assay [3] concerns bone marrow neutrophils. Kind of assay: IL-1β and Cxcl2 release from neutrophils. It is filed as cell-based, mouse. A digest of the protocol: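 MACS-purified bone marrow neutrophils were primed with 1 μg/mL S. aureus lipoteichoic acid for 2 h. hBD3 or mBD14 was then added at 10 μM final. After a further 2 h, supernatants were collected and cells lysed in RIPA buffer. IL-1β and Cxcl2 were measured in both fractions by DuoSet ELISA. 5 mM ATP served as positive control.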

For assay [4], the system named is neutrophils. Kind of assay: Neutrophil elastase release. It is filed as cell-based. The note with it: Mrgpra2 dKO mouse neutrophils; hBD3 0-10 μM or 10 μM mBD14, one hour; n=5. Summed up:
(§1)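 Bone marrow neutrophils were MACS-purified from 8-10-week-old C57BL/6J-background mice of both sexes, with >90% purity by flow cytometry. 2×10^5 cells in RPMI were incubated 1 h with 0, 1, 5 or 10 μM hBD3 or 10 μM mBD14, both dissolved in RPMI. Elastase and MPO in the supernatant were quantified by DuoSet sandwich ELISA.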

Assay [5] deals with neutrophils. The assay is described as follows: Neutrophil myeloperoxidase. It is filed as cell-based. The note with it: Mrgpra2 dKO mouse neutrophils; hBD3 0-10 μM or 10 μM mBD14, one hour; n=5. Summed up: as §1
Assay [6] concerns bone marrow neutrophils. Kind of assay: Proteome profiler array of neutrophil cytokines and chemokines. Type of assay: cell-based, mouse. The note with it: S. aureus LTA 1 μg/mL alone (signal 1), vs control.
In another assay the test system is S. aureus. Kind of assay: Intradermal S. aureus skin infection, bacterial bioluminescence. It is filed as in vivo, Staphylococcus aureus USA300 LAC::lux in mouse. The following applies: 100ng each, co-injected with S. aureus; bioluminescence 24 hours post-infection; n=8-36.
A further assay deals with MRGPRX3-FLAG (human) (UniProt Q96LB0).
Assay [7] addresses T3, Mrgpra2b-GFP (mouse, UniProt Q91WW4 1-305).
T3 sequence (looked up): T1 sequence (Q91WW4 1-305)
Kind of assay: flow cytometry on cells. For orientation: In flow cytometry, cells or beads pass a laser one at a time.

Setting [8] is: ELISA, LTA 1 μg/mL 2 hours, then 10 μM hBD3 or mBD14 for 2 hours, n=5.

Entries after “also recorded” stand apart in the source; their conditions may differ. *1 amine or outer side, *2 acyl side, *3 side chain or, on linkers, in order; H or OH if unused. Where a SMILES comes first, the peptide text is derived from it. Bridges are numbered along the chain shown (N, C = ends). Where no end group is shown, it is not given here. [ ]: non-standard residue; d: D form. The star is where a group is joined. X1 = CC(=O)NC(C(=O)OC(C(C)C)C(N[*:1])C(=O)[*:2])C(O)C(C)C; Biotin = O=C1N[C@H]2[C@H](CS[C@H]2CCCCC(=O)*)N1; PhLac = O=C(O)[CH](O)Cc1ccccc1; NMeT = CN[CH](C(=O)O)[CH](C)O; NMeA = CN[CH](C)C(=O)O; NMeDha = C=C(NC)C(=O)O

Sequence of MRGPRX3-FLAG (human) (Q96LB0 whole entry): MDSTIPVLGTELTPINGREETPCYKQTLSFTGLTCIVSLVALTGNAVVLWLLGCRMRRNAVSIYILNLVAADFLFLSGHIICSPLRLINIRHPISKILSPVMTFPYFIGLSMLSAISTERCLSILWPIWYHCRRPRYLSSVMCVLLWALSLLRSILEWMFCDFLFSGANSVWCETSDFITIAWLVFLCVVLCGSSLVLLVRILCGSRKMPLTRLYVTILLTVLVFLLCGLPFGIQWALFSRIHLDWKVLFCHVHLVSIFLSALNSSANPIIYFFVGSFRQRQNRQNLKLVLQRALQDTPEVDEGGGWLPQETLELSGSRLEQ

On to `CC(C)[C@H](NC(=O)c1ccc2ccccc2n1)C(=O)N[C@@H](CC(=O)O)C(=O)COc1c(F)cccc1F` [Q-VD-OPh], for which the “Inhibition of hBD3-mediated IL-1β release” value with bone marrow neutrophils [1] is on record as “inhibited; also recorded: effectively reduced IL-1β release from WT neutrophils in response to hBD3”. Take `C=C1C(=O)NC(C)C(=O)N(C)C(C)C(=O)NC(C(OC(=O)C(NC(C)=O)C(O)C(C)C)C(C)C)C(=O)N(C)C(C(C)OC)C(=O)OC(C)C(NC(C)=O)C(=O)OC(Cc2ccccc2)C(=O)N1C` (stereo not shown) [YM-254890] (Ac-T[PhLac][NMeDha]A[NMeA][X1][NMeT](Me); ester 1-C; configuration not given here): the “Inhibition of hBD3-mediated IL-1β release” value in the assay with bone marrow neutrophils [1] was “inhibited”. Turning to “Biotin-GIINTLQKYYCRVRGGRCAVLSCLPKEEQIGKCSTRGRKCCRRKK (disulfide 11-40, 18-33, 23-41) [biotin-hBD3]”, at Mrgpra2b-GFP [2], the “Co-precipitation with Mrgpra2b-GFP” value is “co-precipitated only with Mrgpra2b-GFP; also recorded: could be co-precipitated”. Take “FLPKTLRKFFCRIRGGRCAVLNCLGKEEQIGRCSNSGRKCCRKKK (disulfide 11-40, 18-33, 23-41) [mBD14]”: on Mrgpra2b, the concentration giving a half-maximal response (EC50) (as a rule, the concentration giving half of the maximal effect) came to 18.7 µM and the Mrgpra2 receptor activation entry is “evoked robust receptor activation”. In addition, in the assay on bone marrow neutrophils [3] (ELISA, total = secreted + intracellular, defensin alone, no LTA, n=5), the “Synthesis of IL-1β or Cxcl2, defensin alone” value is on record as “did not induce the synthesis of IL-1β or Cxcl2”. For the same molecule, in the assay on bone marrow neutrophils [3] (setting [8]), the “Cxcl2 release, LTA-primed Mrgpra2 dKO neutrophils” value is listed as “did not respond to hBD3 or mBD14”; the “Cxcl2 release, LTA-primed WT neutrophils” value was “released IL-1β and Cxcl2 in response to hBD3 or mBD14 stimuli; also recorded: significant increase in the amount of IL-1β and Cxcl2”; the “IL-1β release, LTA-primed Mrgpra2 dKO neutrophils” value is listed as “did not respond to hBD3 or mBD14”; the “IL-1β release, LTA-primed WT neutrophils” value was “released IL-1β and Cxcl2 in response to hBD3 or mBD14 stimuli; also recorded: significant increase in the amount of IL-1β”. Besides, the “Elastase release, Mrgpra2 dKO neutrophils” value in the assay on neutrophils [4] is recorded as “did not respond to hBD3 or mBD14 stimuli”. For the same molecule, the “MPO release, Mrgpra2 dKO neutrophils” value in the assay on neutrophils [5] is “did not respond to hBD3 or mBD14 stimuli”. As to “KKINNPVSCLRKGGRCWNRCIGNTRQIGSCGVPFLKCCKRK (disulfide 9-37, 16-30, 20-38) [mBD3]”, at Mrgpra2b, the EC50 worked out at 42.8 µM. As to “hBD1: Human peptide hBD1 (DHYNCVSSGGQCLYSACPIFTKIQGTCYRGKAKCCK; UniProt P60022 33-68, looked up)”, the Mrgpra2 receptor activation entry in the assay with Mrgpra2b was “did not trigger receptor activation”.

Regarding “hBD2: Human peptide, printed as 'hBD1, 2 and 4' (GIGDPVTCLKSGAICHPVFCPRRYKQIGTCGLPGTKCCKKP; UniProt O15263 24-64, looked up)”, in the assay with Mrgpra2b, the Mrgpra2 receptor activation result is on record as “did not trigger receptor activation”. In the case of “hBD4: Human peptide, printed as 'hBD1, 2 and 4' (EFELDRICGYGTARCRKKCRSQEYRIGRCPNTYACCLRKWDESLLNRTKP; UniProt Q8WTQ1 23-72, looked up)”, the Mrgpra2 receptor activation entry with Mrgpra2b was “did not trigger receptor activation”. lipoteichoic acid [LTA]: the “Production of pro-IL-1β by LTA” value in the assay with bone marrow neutrophils [1] (S. aureus LTA 1 μg/mL, WT and Mrgpra2 dKO neutrophils) is “induced the production of pro-IL-1β in both WT and Mrgpra2 dKO neutrophils”. Also, the “Release of IL-1ra, Ccl3, Ccl4, Cxcl2 and TNFα by LTA alone” value in the assay with bone marrow neutrophils [6] was “triggered the release of more IL-1ra, Ccl3, Ccl4, Cxcl2 and TNFα compared to the control”. In the assay on bone marrow neutrophils [3] (S. aureus LTA 1 μg/mL alone (signal 1), Figure 7A, D), the “IL-1β production and release by LTA alone” value is given as “induced the production of IL-1β, but the cytokine was not released from the cells”. In the assay on bone marrow neutrophils [3] (S. aureus LTA 1 μg/mL, Figure 7A, C, D), the “Priming effect of LTA, WT versus Mrgpra2 dKO neutrophils” value is “did not differ between WT or Mrgpra2 dKO neutrophils”. For the molecule “mBD1: mouse peptide mBD1 (DQYKCLQHGGFCLRSSCPSNTKLQGTCKPDKPNCCKS; UniProt P56386 33-69, looked up)”, in the assay with Mrgpra2b, the Mrgpra2 receptor activation entry is reported as “did not trigger receptor activation”. Still for that read-out and setting: the value for “mBD2: mouse peptide, printed as 'mBD1, 2, 4' (AVGSLKSIGYEAELDHCHTNGGYCVRAICPPSARRPGSCFPEKNPCCKYMK; UniProt P82020 21-71, looked up)” was “did not trigger receptor activation”.

B1: Cxcl2: recombinant mouse Cxcl2, R&D (protein, UniProt P10889 28-100, looked up)
C-X-C motif chemokine 2: AVVASELRCQCLKTLPRVDFKNIQSLSVTPPGPHCAQTEVIATLKGGQKVCLDPEAPLVQKIIQKILNKGKAN
As for B1, in the assay with S. aureus, the “Bacterial load / anti-S. aureus rescue, Def cKO mice” value is “did not rescue Mrgpra2 or Def KO phenotypes; also recorded: did not alter the mutant phenotypes” and the “Bacterial load / anti-S. aureus rescue, Mrgpra2 dKO mice” value is “did not rescue Mrgpra2 or Def KO phenotypes; also recorded: did not alter the mutant phenotypes”.

B2: Human beta-defensin 3 (peptide)
peptide: GIINTLQKYYCRVRGGRCAVLSCLPKEEQIGKCSTRGRKCCRRKK
modifications: ends and bridges not checked; cysteine pairing not given here
B2: the EC50 of FLIPR intracellular calcium mobilization in HEK cells expressing MRGPRX3 in the assay with MRGPRX3-FLAG (human) was determined as 10.8 µM.

B3: IL-1β: Recombinant IL-1β, R&D systems 401-ML (protein, UniProt P10749 118-269, looked up)
Interleukin-1 beta: VPIRQLHYRLRDEQQKSLVLSDPYELKALHLNGQNINQQVIFSMSFVQGEPSNDKIPVALGLKGKNLYLSCVMKDGTPTLQLESVDPKQYPKKKMEKRFVFNKIEVKSKVEFESAEFPNWYISTSQAEHKPVFLGNNSGQDIIDFTMESVSS
B3: in the assay with S. aureus, the “Bacterial load / anti-S. aureus rescue, Def cKO mice” value is “rescued the anti-S. aureus defect of Mrgpra2 dKO and Def cKO mice; also recorded: significantly reduced the bacterial load”; the “Bacterial load / anti-S. aureus rescue, Mrgpra2 dKO mice” value was “rescued the anti-S. aureus defect of Mrgpra2 dKO and Def cKO mice; also recorded: significantly reduced the bacterial load”.

B4: N-terminal biotinylated human beta-defensin 3 (peptide, UniProt P81534 23-67, looked up)
peptide: Biotin-GIINTLQKYYCRVRGGRCAVLSCLPKEEQIGKCSTRGRKCCRRKK
modifications: ends and bridges not checked
Consider B4, for which the Kd (in general, the concentration at which binding is half-saturated) with Mrgpra2b-GFP [7] was found to be 15.9 µM.

Values taken from paper PMC9474599 (Immunity, 2022).
